Measured values gathered from unrelated publications.
Target: RAC-gamma serine/threonine-protein kinase (AKT3, Homo sapiens, UniProt Q9Y243)

| SMILES | test | conditions | measurement | value |
| --- | --- | --- | --- | --- |
| CO[C@@H](C)c1c(Nc2ccc([C@H](N(C)C(=O)C3CCS(=O)(=O)CC3)C(F)(F)F)cc2)cnc2cc(Cl)nn12 | cell-free assay, competition with immobilised ligand | 1 µM | remaining binding | 100% |
| O=C1NC(=O)c2cc(Nc3ccc(F)cc3)c(Nc3ccc(F)cc3)cc21 | cell-free assay | 0.5 µM | remaining signal | 100% |
| CC(=O)N1CCC(c2ccc(C(=O)NC3=NCCN3)cc2C(F)(F)F)CC1 | cell-free assay, competition with immobilised ligand | 1 µM | remaining binding | 100% |
| Cc1cnc(NC2CCOCC2)nc1-n1cnc(C(=O)NC(CN)c2cc(F)cc(Cl)c2)c1 (centres unmarked) | enzyme activity, inhibitor, radiometric | 1 µM | remaining activity | 78% |
| Cn1c2c(c3ccc(Cl)c(Cl)c31)C(C#N)C1(CCNCC1)NC2=O (racemic) | thermal stability, DSF | 10 µM | ΔTm | -0.1 °C |
| C#Cc1cccc(Nc2ncnc3cc(OCCOC)c(OCCOC)cc23)c1 | cell-free assay | 0.5 µM | remaining signal | 74.6% |
| CC(C)(C)c1nc2c(s1)c1nc(N)ncc1c1ccc(NS(=O)(=O)c3c(F)cccc3F)c(F)c12 | enzyme activity, inhibitor, radiometric | 1 µM | remaining activity | 89% |
| CNc1cccc2cc(C(=O)Nc3ccc(C(=O)O)cc3)c(=O)[nH]c12 | enzyme activity, inhibitor | 10 µM | inhibition | 5.8% |
| Cn1c2c(Cl)c(Cl)ccc2c2cc(N)[nH]c(=O)c21 | thermal stability, DSF | 10 µM | ΔTm | 0.3 °C |
| Cc1ccc(C(=O)Nc2ccc(CN3CCN(C)CC3)c(C(F)(F)F)c2)cc1C#Cc1cnc2cccnn12 | enzyme activity, inhibitor | 23.5 nM | remaining activity | 100% |
| O=C(N1CCS(=O)(=O)CC1)N1C[C@H](c2ccc(OC(F)(F)F)cc2)C[C@H](c2nc(C3CC3)no2)C1 | cell-free assay, competition with immobilised ligand | 1 µM | remaining binding | 100% |
| Cc1ccc(NC(=O)c2ccc(C)c(C(F)(F)F)c2)cc1C#Cc1nn(C2CCC(O)CC2)c2ncnc(N)c12 (centres unmarked) | cell-free assay | 10 µM | remaining signal | 94% |
| Cn1nc(C(=O)NCc2ccc(C(=O)O)cc2)cc1-c1ccc2[nH]ccc2c1 | cell-free assay, competition with immobilised ligand | 0.1 µM | remaining binding | 88% |
| Cc1sc(C(=O)NC2COC2)cc1-n1cc(NC(=O)Nc2c(F)cccc2Cl)cn1 | enzyme activity, inhibitor | 10 µM | remaining activity | 94.8% |
| CCCOc1ccc(OC)c(F)c1C(=O)c1ccc(C(=O)N[C@@H]2CNC[C@H]2NC(=O)c2ccc3[nH]ncc3c2)cc1 | enzyme activity, inhibitor | 50 nM | remaining activity | 97% |
| CN(C)c1ncnc(-c2ccc3nc(Nc4cc(CN5CCN(C(=O)CC(F)(F)F)CC5)ccn4)[nH]c3c2)c1Cl | cell-free assay, competition with immobilised ligand | 1 µM | remaining binding | 96% |
| CN1CCC2(CC1)NC(=O)c1c(c3ccc(Cl)c(Cl)c3n1C)C2C#N (racemic) | thermal stability, DSF | 10 µM | ΔTm | 0 °C |
